Bioassay records deposited in PubChem by Broad Institute.
Many of the other results were omitted from the sample, so hits are more common in it than they were.
T cruzi intra: inhibitors of intracellular Trypanosoma cruzi; intracellular Trypanosoma cruzi in host cells, plate reader; activity score (inhibition), % at 5.01 µM; 4.9% of 22,000 active; in the data active = activity score above about 55%; inconclusive = no clear call, values can overlap the other calls;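 also: parasites and compound incubated about four days before reading; 0% = median of neutral control wells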
INS-1E ATP HTS: INS-1E beta cell protection from cytokine death. INS-1E cytokine-induced death, ATP luminescence, 48 h; normalised: neutral wells 0, positive control 100. protection from cytokine-induced ATP loss, % at 10 µM. 0.1% of 20,000 active;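 active = mean replicate protection from cytokine-induced ATP loss at least 50% and at least 75% of replicates each reaching 50%; inconclusive = meets only one of the two criteria, mean or replicate share; inactive = fails both the mean and replicate share criteria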
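Assay system: INS-1E rat insulinoma cells. Amount: 8000 cells per well. Medium: phenol-red-free RPMI with 5% fetal bovine serum. Reagent: IL-1β, TNF-α and IFN-γ cytokine mix. Doses: one compound concentration, pin transfer. Schedule: 48 h co-treatment, 10 min post-lysis read. Detection: CellTiter-Glo luminescence measuring cellular ATP.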
YB-1 expression: YB-1 expression inhibition; delta delta Cp (YB-1 minus CDIP) (concentration not given with the values); 0.37% of 30,000 active; U2OS, qRT-PCR YB-1 vs CDIP delta delta Cp, 16 h; hits give high values; zero = DMSO, each unit about twofold; AID 434959;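 active = delta delta Cp rounded down to an integer at or above 3, about 3 SD of DMSO wells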;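 also: higher means less YB-1 transcript or more CDIP transcript relative to DMSO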
An asterisk follows results filed as active; ? = inconclusive; . = not tested or not shown.

SMILES	T cruzi intra	INS-1E ATP HTS	YB-1 expression
C[C@@H]1CN([C@@H](C)CO)C(=O)c2cccc(NC(=O)Nc3ccc4c(c3)OCO4)c2O[C@@H]1CN(C)Cc1ccc(C(=O)O)cc1	-17	3	-0.15
C[C@@H]1CCCCO[C@H](CN(C)Cc2ccc(Cl)c(Cl)c2)[C@@H](C)CN([C@H](C)CO)C(=O)c2cc(NC(=O)Nc3cccc4ccccc34)ccc2O1	62*	-17	0.34
CC(C)NC(=O)N(C)C[C@@H]1OCCCC[C@@H](C)Oc2ccc(NC(=O)Nc3ccc(C(F)(F)F)cc3)cc2C(=O)N([C@H](C)CO)C[C@@H]1C	-11	0	0.46
C[C@H]1CN([C@@H](C)CO)C(=O)Cc2cc(NS(=O)(=O)c3ccc(F)cc3)ccc2O[C@H]1CN(C)Cc1ccc(-c2ccccc2)cc1	30	-28	-0.14
C[C@@H]1CN([C@H](C)CO)C(=O)Cc2cc(NC(=O)Nc3ccc(C(F)(F)F)cc3)ccc2O[C@H]1CN(C)S(=O)(=O)c1ccc(F)cc1	6	-4	0.25
C[C@H]1CN([C@@H](C)CO)C(=O)Cc2cc(NC(=O)Nc3cccc4ccccc34)ccc2O[C@@H]1CN(C)CC1CCCCC1	76*	-24	0.25
Cn1c(=O)c2c(O)c(C=Nc3ccc(Cl)cc3)c(=O)n(C)c2n(C)c1=O	.	.	-0.14
C[C@@H]1CCCCO[C@H](CN(C)C(=O)Nc2cccc3ccccc23)[C@@H](C)CN([C@H](C)CO)C(=O)c2cc(NS(=O)(=O)c3ccccc3)ccc2O1	12	8	-0.23
CC(C)(C)C(=O)Nc1ccccc1C(=O)N1CCN(Cc2ccccc2)CC1	.	.	0.011
COc1ccc(NC(=O)Nc2cccc3c2O[C@H](CN(C)Cc2ccccc2)[C@@H](C)CN([C@@H](C)CO)C3=O)cc1	-1	-6	3.6*
S=c1cc[nH]c(=S)n1-c1nc(-c2ccccc2)sc1-c1ccccc1	.	.	0.38
C[C@@H]1CCCCO[C@H](CN(C)C(=O)Nc2ccc(C(F)(F)F)cc2)[C@@H](C)CN([C@H](C)CO)C(=O)c2cc(NC(=O)Nc3cccc4ccccc34)ccc2O1	67*	-7	0.39
CC1=CC(c2ccccc2)=C(C#N)C(=S)C1CC(=O)c1cccs1 (centres undefined)	.	.	0.35
Cc1ccc(S(=O)(=O)N(C)C[C@H]2Oc3c(NC(=O)c4nc5ccccc5s4)cccc3C(=O)N([C@H](C)CO)C[C@@H]2C)cc1	89*	-18	-0.5
C[C@H](CO)N1C[C@H](C)[C@@H](CN(C)S(=O)(=O)c2ccc(F)cc2)Oc2c(NC(=O)c3nc4ccccc4s3)cccc2C1=O	?	-13	0.014
C[C@@H]1CN([C@H](C)CO)C(=O)Cc2cc(NC(=O)Nc3ccc4c(c3)OCO4)ccc2O[C@H]1CN(C)Cc1ccc(-c2ccccc2)cc1	72*	-35	-0.35
COc1ccc(S(=O)(=O)N(C)C[C@H]2Oc3ccc(NS(=O)(=O)c4ccc(C)cc4)cc3CC(=O)N([C@@H](C)CO)C[C@H]2C)cc1	53	0	-0.19
O=C(Cc1ccccc1)Nc1c(C(=O)N2CCCCC2)cnn1-c1ccccc1	.	.	-0.26
C[C@@H]1CN([C@H](C)CO)C(=O)c2cccc(NC(=O)Nc3ccc(F)cc3)c2O[C@H]1CN(C)Cc1ccc(-c2ccccc2)cc1	-13	0	-0.8
Cc1nc2ccc(F)cc2c2c1CCN2c1ccc(Cl)cc1	.	.	-0.55
COc1ccc(CN(C)C[C@@H]2Oc3ccc(NS(=O)(=O)c4ccc(C)cc4)cc3CC(=O)N([C@H](C)CO)C[C@@H]2C)cc1	15	-1	-0.078
C=CCN1C(=O)[C@@]2(O[C@@H](CCn3cc(CCO)nn3)[C@H]([Si](C)(C)c3ccc(OC)cc3)[C@H]2C)c2cc(N3C(=O)c4cccc5cccc3c45)ccc21	.	.	-0.28
C[C@@H]1CCCCO[C@@H](CN(C)C(=O)Nc2ccc(C(F)(F)F)cc2)[C@@H](C)CN([C@H](C)CO)C(=O)c2cc(NC(=O)Nc3ccc(C(F)(F)F)cc3)ccc2O1	69*	-3	-0.15
CC1(C)CC(=O)C2=C(C1)Nc1ccccc1N(C(=O)C(F)(F)F)C2c1ccc(Cl)cc1Cl (centres undefined)	.	.	-0.094
Cc1ccc(S(=O)(=O)Nc2ccc3c(c2)C(=O)N([C@@H](C)CO)C[C@@H](C)[C@@H](CN(C)C(=O)Nc2ccc(C(F)(F)F)cc2)O3)cc1	68*	-25	-0.032
SMILES	T cruzi intra	INS-1E ATP HTS	YB-1 expression
C[C@@H]1CN([C@H](C)CO)C(=O)c2cc(NS(=O)(=O)c3ccc(F)cc3)ccc2O[C@@H]1CN(C)Cc1ccc(C(F)(F)F)cc1	24	-6	0.21
Clc1ccccc1/C=C/C=Nc1ccc(N2CCOCC2)cc1	.	.	0.031
C=C1C2(C)OC(=O)C34OC2C2=C(CO)C5(CCC2(C)C13C(=O)OC4C)C(O)CC(=O)OC5(C)C (centres undefined)	.	.	-0.14
C[C@@H]1O[C@@H](OC2C(O[C@H]3[C@H](O[C@H]4CC[C@@]5(C)C(CC[C@]6(C)C5CC=C5C7CC(C)(C)C(O)C(O)[C@]7(C)CC[C@]56C)C4(C)C)O[C@H](C(=O)O)[C@@H](O)[C@@H]3O)OC(CO)C(O)C2O)[C@H](O)[C@H](O)[C@H]1OC1OCC(O)C(O)C1O (some centres undefined)	.	.	0.92
CC(C)NC(=O)Nc1ccc2c(c1)C(=O)N([C@H](C)CO)C[C@H](C)[C@H](CN(C)Cc1ccc(C(F)(F)F)cc1)OCCCC[C@@H](C)O2	5	15	0.099
COc1ccc(C(=O)N(CCCCN2C(=O)c3ccccc3C2=O)c2ccc(C)cc2)cc1	.	.	-0.37
Cc1ccc(S(=O)(=O)Nc2ccc3c(c2)CC(=O)N([C@H](C)CO)C[C@@H](C)[C@@H](CN(C)CC2CCCCC2)O3)cc1	26	-6	0.18
COc1ccc(CN(C)C[C@H]2OCCCC[C@@H](C)Oc3ccc(NC(=O)Nc4ccc(OC)cc4)cc3C(=O)N([C@H](C)CO)C[C@@H]2C)cc1	-12	-14	0.53
CCOc1ccc(CCC(=O)O)cc1	.	.	0.09
C[C@H]1CN([C@@H](C)CO)C(=O)c2cc(NS(=O)(=O)c3ccc(Cl)cc3)ccc2O[C@H]1CN(C)S(=O)(=O)c1ccc(Cl)cc1	44*	.	-0.52
C[C@@H]1CN([C@@H](C)CO)C(=O)Cc2cc(NC(=O)Nc3ccc(C(F)(F)F)cc3)ccc2O[C@@H]1CN(C)Cc1ccncc1	69*	-17	-0.02
CC12CC3(C)CC(C)(C1)CC(CN=Cc1ccc(O)cc1)(C2)C3	.	.	-0.16
O=C(Nc1cc(S(=O)(=O)c2ccccc2)cs1)c1ccc(Cl)cc1	.	.	0.12
C[C@@H]1CCCCO[C@H](CN(C)CC2CCCCC2)[C@@H](C)CN([C@H](C)CO)C(=O)c2cc(NC(=O)Nc3ccc(F)cc3)ccc2O1	67*	-23	-0.18
CCCCCCC(=O)OC1OC(CO)C(O)C2OCC(C(=O)O)COC12 (centres undefined)	.	.	0.25
CN(C)/C=C/C(=O)c1ccsc1	.	.	-0.086
N#CCC(=O)N=Cc1ccc(Cl)cc1Cl	.	.	-0.081
C[C@H]1CN([C@@H](C)CO)C(=O)Cc2cc(NS(C)(=O)=O)ccc2O[C@@H]1CN(C)Cc1ccc(Cl)c(Cl)c1	64*	3	0.27
C[C@@H]1CN([C@H](C)CO)C(=O)c2cccc(NC(=O)Nc3ccc(C(F)(F)F)cc3)c2O[C@@H]1CN(C)C(=O)Nc1ccc2c(c1)OCO2	44	-36	0.35
C[C@@H]1CN([C@H](C)CO)C(=O)c2cc(NC(=O)Nc3ccc(C(F)(F)F)cc3)ccc2O[C@H]1CN(C)S(=O)(=O)c1ccc(F)cc1	65*	-30	0.3
CC(C)NC(=O)Nc1ccc2c(c1)CC(=O)N([C@H](C)CO)C[C@H](C)[C@H](CN(C)Cc1ccc(C(=O)Nc3ccccc3N)cc1)O2	68*	6	0.33
C[C@H](CO)N1C[C@H](C)[C@H](CN(C)Cc2ccc(C(F)(F)F)cc2)Oc2c(NC(=O)C3CCCCC3)cccc2C1=O	2	-28	-0.31
COc1ccc(NC(=O)Nc2ccc3c(c2)C(=O)N([C@H](C)CO)C[C@H](C)[C@@H](CN(C)Cc2ccc(Cl)c(Cl)c2)OCCCC[C@@H](C)O3)cc1	59*	-45	0.24
C[C@H](CO)N1C[C@H](C)[C@H](CN(C)Cc2ccc(C(F)(F)F)cc2)Oc2ccc(NS(=O)(=O)c3ccc(F)cc3)cc2C1=O	-7	-5	0.047
C[C@@H]1CN([C@@H](C)CO)C(=O)c2cccc(NC(=O)c3ccncc3)c2O[C@H]1CN(C)C(=O)Nc1cccc2ccccc12	9	12	0.05
